In ChEMBL document CHEMBL1131598, “Synthesis and anticonvulsant activity of a new class of 2-[(arylalky)amino]alkanamide derivatives” (J Med Chem, 1998):

Legend:
[1] = tested on: Mus musculus; assay: Anticonvulsant potency using the intravenous-BIC (bicuculline) test in mice; type: functional
How it was run: (§1)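 Male Crl:CD-1(ICR)BR mice (22-24 g) were dosed orally at 5 mL/kg 60 min before bicuculline 0.6 mg/kg, a dose giving tonic extensor convulsions in at least 97% of vehicle-treated mice. Protection from tonic extension was scored for each mouse. ED50 (95% confidence interval) was obtained by probit analysis, with 10-20 animals per dose.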

[2] = Toxicity using neurological impairment measured by rotarod test in mice; conditions: mouse, in vivo
How it was run: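 Trained male Crl:CD-1(ICR)BR mice (22-24 g) were dosed orally at 5 mL/kg 60 min before testing on a 3-cm rod rotating at 10 rpm. Falls during a 2-min period were counted. TD50, the dose making 50% of animals fall, was calculated by probit analysis, with 10-20 animals per dose.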

[3] = species on record: Mus musculus; assay: Anticonvulsant potency using the maximal electroshock test in mice; type: functional
How it was run: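 Male mice received intra-aural shocks through clip electrodes (0.7 s, 28 mA, 80 Hz pulse train, 0.4 ms pulses), a stimulus giving hindlimb tonic extension in at least 97% of controls. Compound was given orally 60 min or ip 30 min beforehand, at 5 mL/kg. Protection meant complete suppression of the hindlimb tonic extensor component. ED50 (95% confidence interval) was obtained by probit analysis, with 10-20 animals per dose.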

[4] = tested on: Mus musculus; assay: Compound was tested for anticonvulsant potency using the 3-MPA (3-mercaptopropionic acid) test in mice upon peroral administration; type: functional; conditions: po
How it was run: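 Male Crl:CD-1(ICR)BR mice (22-24 g) were dosed orally at 5 mL/kg 60 min before 3-mercaptopropionic acid 60 mg/kg sc, a dose convulsing at least 97% of vehicle-treated mice. The end point was hindlimb tonic extension. ED50 (95% confidence interval) was obtained by probit analysis, with 10-20 animals per dose.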

[5] = tested on: Mus musculus; assay: Anticonvulsant potency using the PTX (picrotoxin) test in mice by peroral administration; type: functional; conditions: po
[6] = tested on: Mus musculus; assay: Compound was tested for anticonvulsant potency using the STRY (strychnine) test in mice upon peroral administration; type: functional; conditions: po
[7] = tested on: Mus musculus; assay: Compound was tested for anticonvulsant potency using the intravenous-BIC (bicuculline) test in mice; compound at 200 mg/kg induced impaired gait, loss of the righting reflex, and impaired breathing; type: functional; how it was run: as §1

C[C@@H](NCc1ccc(COc2ccccc2)cc1)C(N)=O
ED50 [1]: 40.3 mg/kg
TD50 [2]: 597 mg/kg
ED50 [3]: 10.6 mg/kg

NC(=O)[C@@H](CO)NCc1ccc(OCc2ccccc2)cc1
ED50 [1]: 133 mg/kg

C[C@@H](NCc1ccc(SCc2ccccc2)cc1)C(N)=O
ED50 [1]: 24.8 mg/kg
TD50 [2]: 633 mg/kg
ED50 [3]: 8.6 mg/kg

CNC(=O)[C@H](CCSC)NCc1ccc(OCc2ccccc2)cc1
ED50 [1]: 239 mg/kg

CNC(=O)[C@@H](CO)NCc1ccc(OCc2cccc(C(F)(F)F)c2)cc1
ED50 [1]: 19.5 mg/kg
TD50 [2]: 750 mg/kg
ED50 [3]: 13.1 mg/kg

C[C@@H](NCc1ccc(OCc2ccc(F)cc2)cc1)C(N)=O
ED50 [1]: 132 mg/kg
ED50 [3]: 16.3 mg/kg

CNC(=O)[C@@H](CO)NCc1ccc(OCc2ccccc2C(F)(F)F)cc1
ED50 [1]: 85.6 mg/kg

CNC(=O)[C@@H](NCc1ccc(OCc2ccccc2)cc1)C(C)C
ED50 [1]: 55.4 mg/kg

C[C@@H](NCc1ccc(CCc2ccccc2)cc1)C(N)=O
ED50 [1]: 40.3 mg/kg
TD50 [2]: 630 mg/kg
ED50 [3]: 17.8 mg/kg

CNC(=O)[C@@H](CO)NCc1ccc(OCc2cccc(OC)c2)cc1
ED50 [1]: 109 mg/kg

C[C@@H](NCc1ccc(NCc2ccccc2)cc1)C(N)=O
ED50 [4]: 16.3 mg/kg
ED50 [5]: 37.5 mg/kg
ED50 [6]: 50.3 mg/kg
ED50 [1]: 9.3 mg/kg
TD50 [2]: 217 mg/kg
ED50 [3]: 11.5 mg/kg

C[C@@H](NCc1ccc(OCC2CC2)cc1)C(N)=O
ED50 [1]: 124 mg/kg

C[C@@H](NCc1ccc(OCc2ccccc2F)cc1)C(N)=O
ED50 [1]: 25.8 mg/kg
TD50 [2]: 549 mg/kg
ED50 [3]: 7 mg/kg

C[C@@H](NCc1ccc(OCCc2ccccc2)cc1)C(N)=O
ED50 [1]: 24.9 mg/kg
TD50 [2]: 1120 mg/kg
ED50 [3]: 12.2 mg/kg

CC[C@@H](NCc1ccc(OCc2ccccc2)cc1)C(N)=O
ED50 [1]: 55 mg/kg
TD50 [2]: 277 mg/kg
ED50 [3]: 7.2 mg/kg

CNC(=O)CNCc1ccc(OCc2cccc(Cl)c2)cc1
ED50 [1]: 30.5 mg/kg
ED50 [3]: 48.6 mg/kg

C[C@@H](NCc1ccc(Oc2ccccc2)cc1)C(N)=O
ED50 [1]: 64 mg/kg
ED50 [3]: 41.5 mg/kg

C[C@@H](NCc1ccc(CNc2ccccc2)cc1)C(N)=O
ED50 [1]: 119 mg/kg

CCCCC(C)NCC(N)=O (configuration not stated)
ED50 [1]: 640 mg/kg

C[C@@H](NCc1ccc(OCc2ccco2)cc1)C(N)=O
ED50 [1]: 116 mg/kg

C[C@H](Nc1cccc(OCc2ccccc2)c1)C(N)=O
ED50 [1]: 79.7 mg/kg

C[C@@H](NCc1ccc(OCc2ccoc2)cc1)C(N)=O
ED50 [1]: 152 mg/kg

CNC(=O)[C@H](Cc1ccccc1)NCc1ccc(OCc2ccccc2)cc1
ED50 [1]: 61.2 mg/kg

NC(=O)CNCCc1ccc(OCc2cccc(Cl)c2)cc1
ED50 [1]: 192 mg/kg

CN(CC(N)=O)Cc1ccc(OCc2cccc(Cl)c2)cc1
ED50 [1]: 114 mg/kg
ED50 [3]: 70 mg/kg

CNC(=O)[C@@H](CO)NCc1ccc(OCc2ccccc2F)cc1
ED50 [1]: 12.4 mg/kg
TD50 [2]: 371 mg/kg
ED50 [3]: 19.8 mg/kg

CC[C@H](NCc1ccc(OCc2ccccc2)cc1)C(N)=O
ED50 [1]: 119 mg/kg

C[C@@H](NCc1ccc(OCc2ccccc2Cl)cc1)C(N)=O
ED50 [1]: 17.4 mg/kg
TD50 [2]: 525 mg/kg
ED50 [3]: 50.8 mg/kg

C[C@@H](NCc1ccc(OCc2ccccn2)cc1)C(N)=O
ED50 [1]: 172 mg/kg

C[C@@H](NCc1ccc(OCC2CCCCC2)cc1)C(N)=O
ED50 [1]: 131 mg/kg

NC(=O)CNCc1ccc(OCc2cccc(Cl)c2)cc1
ED50 [1]: 107 mg/kg
ED50 [3]: 28.5 mg/kg

CN(C)C(=O)CNCc1ccc(OCc2cccc(Cl)c2)cc1
ED50 [7]: 54.2 mg/kg

C[C@@H](NCc1ccc(OCc2cccs2)cc1)C(N)=O
ED50 [1]: 61.6 mg/kg

NC(=O)CNCc1ccccc1
ED50 [1]: 490 mg/kg

C[C@H](Nc1ccccc1OCc1ccccc1)C(N)=O
ED50 [1]: 210 mg/kg

CNC(=O)[C@H](NCc1ccc(OCc2ccccc2)cc1)C(C)O (some centres not stated)
ED50 [7]: 21 mg/kg

C[C@@H](NCc1ccc(-c2ccccc2)cc1)C(N)=O
ED50 [1]: 231 mg/kg

CNC(=O)[C@@H](CC(C)C)NCc1ccc(OCc2ccccc2)cc1
ED50 [1]: 192 mg/kg

CNC(=O)[C@H](C)NCc1ccc(OCc2ccccc2)cc1
ED50 [1]: 8.4 mg/kg
TD50 [2]: 224 mg/kg
ED50 [3]: 7 mg/kg

CNC(=O)[C@H](NCc1ccc(OCc2ccccc2)cc1)C(C)C
ED50 [1]: 112 mg/kg

NC(=O)CNCc1ccc(OCc2ccccc2)cc1
ED50 [1]: 68.6 mg/kg
TD50 [2]: 473 mg/kg
ED50 [3]: 11.5 mg/kg

C[C@@H](NCc1ccc(OCc2ccsc2)cc1)C(N)=O
ED50 [1]: 114 mg/kg

CNC(=O)[C@@H](CO)NCc1ccc(OCc2cccc(C)c2)cc1
ED50 [1]: 41.3 mg/kg
TD50 [2]: 1250 mg/kg
ED50 [3]: 30.6 mg/kg

CNC(=O)[C@@H](CO)NCc1ccc(OCc2ccc(Cl)cc2)cc1
ED50 [1]: 216 mg/kg

C[C@@H](NCc1ccc(Cc2ccccc2)cc1)C(N)=O
ED50 [1]: 15.7 mg/kg
TD50 [2]: 752 mg/kg
ED50 [3]: 22.5 mg/kg

NC(=O)CNCCc1ccccc1
ED50 [1]: 286 mg/kg

C[C@@H](NCc1ccc(OCc2cccc(F)c2)cc1)C(N)=O
ED50 [4]: 21.5 mg/kg
ED50 [5]: 60.6 mg/kg
ED50 [6]: 104 mg/kg
ED50 [1]: 26.9 mg/kg
TD50 [2]: 626 mg/kg
ED50 [3]: 8 mg/kg

CNC(=O)[C@@H](CO)NCc1ccc(OCc2cccc(F)c2)cc1
ED50 [4]: 35.6 mg/kg
ED50 [5]: 120 mg/kg
ED50 [6]: > 250 mg/kg
ED50 [1]: 25.1 mg/kg
TD50 [2]: 915 mg/kg
ED50 [3]: 13 mg/kg

C[C@@H](NCc1ccc(OCCCc2ccccc2)cc1)C(N)=O
ED50 [4]: 16.2 mg/kg
ED50 [5]: 35.4 mg/kg
ED50 [6]: 75.4 mg/kg
ED50 [1]: 19 mg/kg
TD50 [2]: 584 mg/kg
ED50 [3]: 6.7 mg/kg

NC(=O)N1c2ccccc2C=Cc2ccccc21 [CARBAMAZEPINE]
ED50 [4]: 20.1 mg/kg
ED50 [5]: 40.6 mg/kg
ED50 [6]: 43.8 mg/kg
ED50 [1]: 6.7 mg/kg
TD50 [2]: 106 mg/kg
ED50 [3]: 9.8 mg/kg

Nc1nnc(-c2cccc(Cl)c2Cl)c(N)n1 [LAMOTRIGINE]
ED50 [4]: > 40 mg/kg
ED50 [6]: > 40 mg/kg
ED50 [1]: 10.2 mg/kg
TD50 [2]: 84 mg/kg
ED50 [3]: 2.2 mg/kg

CCCCCNCC(N)=O [MILACEMIDE]
ED50 [1]: 701 mg/kg

CCCC(CCC)C(=O)O [VALPROIC ACID]
ED50 [4]: 167 mg/kg
ED50 [5]: 350 mg/kg
ED50 [6]: 538 mg/kg
ED50 [1]: 414 mg/kg
TD50 [2]: 1180 mg/kg
